Screens (PubChem)
T cruzi repl = T. cruzi replication inhibition; T. cruzi beta-gal in NIH3T3, luminescence, 90 h; inhibition, % (no concentration beside the values); 300,000 tested, 1.4% active;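 active = mean inhibition across valid replicates above about 55%, limit read from the data; inconclusive = mean below that limit but half or more replicates reach it; inactive = mean below it, under half of replicates reach it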;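 also: signal also drops with host cell toxicity which is not excluded here; 0% = plate median of DMSO wells and 100% = zero luminescence signal; higher percent means less beta-gal luminescence so fewer parasites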
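System: Mouse NIH/3T3 fibroblasts infected with β-gal-expressing T. cruzi Tulahuen C4 | Quantity: NIH/3T3 cells, 5,000 per well | Reagent: 5000 reporter trypomastigotes per well | Dosing: Compound pinned at 50 nL/well, DMSO | Schedule: 3 h host attachment, then at least 90 h co-culture | Detection: GalScreen luminescence, 60 min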
Mdm2-MdmX inh = inhibitors of human Mdm2/MdmX interaction; inhibition, % at 8 µM; AID 485346; O15151+Q00987; 330,000 tested, 3% active; SaOS-2 split-luciferase Mdm2/MdmX complementation, luminescence;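 active = inhibition of at least 50% at 8 µM in the primary screen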
CHOP UPR activ = apoptotic UPR (CHOP) activation; CHO-CHOP luciferase reporter, luminescence; percent of tunicamycin response over DMSO baseline; AID 449763; 330,000 tested, 0.34% active; activation, % at 10 µM;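 active = at 10 µM dose, activation of 40% or more, normalized to positive control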;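 also: 100% = tunicamycin at 10 µg/mL and 0% = DMSO alone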
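Dosing – one dose, 10 µM in 0.5% DMSO · System – CHO-CHOP cells, stable luciferase reporter of PERK-eIF2a-CHOP signalling · Input – 500 cells/well · Control set – tunicamycin 10 µg/mL final as positive, DMSO-only wells as negative · Timing – 6 h compound treatment, 37 °C · Measure – % activation vs tunicamycin · Technique – luminescence read with Steady-Glo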
UPR XBP1 act = adaptive UPR (XBP1) activation. CHO-XBP1 luciferase reporter, IRE1-XBP1 UPR activation, luminescence; percent of tunicamycin response, DMSO as zero. activation, % at 20 µM. 330,000 tested, 0.33% active;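 active = versus positive control, 20 µM dose yields 30% or more activation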;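 also: 100% = tunicamycin at 10 µg/mL and 0% = DMSO only wells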
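Signal: luciferase luminescence; Assay system: CHO-XBP1 luciferase reporter cells; Amount: one thousand reporter cells per well; Dosing: 20 µM single concentration, DMSO 1%; Benchmarks: high control tunicamycin 10 µg/mL final, low control DMSO vehicle only; Schedule: 6 h compound exposure at 37 °C, 5% CO2; Evaluation: percent activation relative to tunicamycin reference.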
CSC inhib = cancer stem cell inhibition; cancer stem cell-like cells viability, luminescence; inhibition, % at 7.5 µM; 300,000 tested, 1.1% active; in the data active = inhibition above about 75%; inconclusive = no clear call, values can overlap the other calls; tested in HMLE shEcad cells
Beta apoptosis = blocks beta cell apoptosis; 300,000 tested, 0.8% active; protection from apoptosis, % (concentration not given with the values); INS-1E cytokine-induced death, ATP luminescence, 48 h; percent of positive-control rescue, neutral wells zero;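 active = Every replicate reaches about 75%, or at least half do and their mean reaches it too, limit read from the data; inconclusive = At least half of replicates reach the limit but their mean does not; inactive = Under half of replicates reach the limit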;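 also: 0% = cytokine-treated negative control wells and 100% = positive control rescue; higher means more ATP so stronger rescue from cytokine killing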
Mdm2 MdmX conf = confirmation of human Mdm2/MdmX interaction inhibitors | shares compounds with Mdm2-MdmX inh | Mdm2-MdmX binding, luminescent assay | inhibition, % at 8 µM | 10,000 tested, 55% active | AID 489028; in the data active = inhibition above about 40%
Full FLuc ctr = inhibits full-length luciferase, flagging false Mdm2/MdmX hits; shares compounds with Mdm2-MdmX inh; SaOS-2 full-length luciferase counterscreen, luminescence; inhibition, % at 8 µM; 6,200 tested, 77% active; AID 504607;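 active = mean inhibition at 8 µM reaching about 37%, which flags the compound as non-specific, limit read from the data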;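 also: p53-null SaOS-2 cells with luciferase driven by a doxycycline-inducible promoter; compound on cells about two nights before reading with doxycycline added after day one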
An asterisk follows results filed as active; ? = inconclusive; . = not tested or not shown. Compounds with a hit are over-represented: about 5% of the library has one in this group of screens.

SMILES | T cruzi repl | Mdm2-MdmX inh | CHOP UPR activ | UPR XBP1 act | CSC inhib | Beta apoptosis | Mdm2 MdmX conf | Full FLuc ctr
Nc1ccc(C(=O)N2CCN(S(=O)(=O)/C=C/c3ccccc3)CC2)cc1[N+](=O)[O-] | -4.5 | -3.6 | 2.4 | -2.1 | 4.3 | 3.8 | . | .
O=C(Nc1ccncc1)c1ccc2c(c1)S(=O)(=O)c1ccccc1C2=O | 2.5 | 33.4 | 0.6 | -1.1 | 12.5 | -4.9 | . | .
O=C(COc1ccc(Br)cc1Cl)NC(=O)Nc1ccc2c(c1)OCCO2 | -12.3 | 52.8* | 0.6 | -0.8 | -0.9 | -0.3 | 5.5 | .
COc1ccccc1Cn1c(/C=C/c2ccccc2)nc2ccccc21 | 31.3 | -100.4 | 5.7 | 4.6 | 5.4 | 15.2 | . | .
COc1ccc(-c2cc(N)n(S(=O)(=O)c3c(F)c(F)c(F)c(F)c3F)n2)cc1OC | 21.6 | 81.4* | -9.5 | -6.0 | 41.5 | 92.9* | 100.0* | -0.7
COC(=O)c1cn(C(=O)c2ccc(C)cc2C)c2ccccc12 | -29.6 | 61.2* | 0.1 | -2.0 | 61.6 | 27.9 | 53.3* | 56.2*
CC(=O)N1CCN(c2ncnc3sc(-c4ccccc4)cc23)CC1 | 3.6 | 20.9 | 1.9 | 6.3 | 18.8 | -3.7 | . | .
COc1ccc(-n2c(Cc3ccccc3)nnc2SCc2ccc([N+](=O)[O-])cc2)cc1 | 13.1 | 5.0 | -0.1 | 0.5 | 16.9 | 1.9 | . | .
CC(C)(C)NC(=O)C[C@H]1C[C@H](C(=O)N2CCCCC2)[C@@]2(C)c3[nH]c4ccc(Cl)cc4c3CCN2C1=O | . | -34.1 | 2.0 | 0.5 | . | . | . | .
O=C(CSc1nc2nn(-c3ccccc3)c(=O)c-2c2n1CCCCC2)Nc1ccccc1[N+](=O)[O-] | . | 12.5 | 6.2 | -4.5 | . | . | . | .
Nc1nonc1-n1nnc(C(=O)N/N=C/c2ccc(OCc3ccc(F)cc3)cc2)c1COc1ccccc1 | 0.8 | 52.5* | 6.5 | 16.5 | 26.5 | 7.5 | 16.3 | .
C[C@H](NC(=O)c1nc[nH]c1C(=O)N1CCN(c2ccccc2)CC1)c1ccccc1 | . | -2.0 | -1.2 | -4.0 | 3.8 | -3.5 | . | .
Nc1nonc1-n1nnc(C(=O)N/N=C/c2cc(Br)ccc2O)c1CNc1ccccc1 | 59.0* | 69.0* | -2.1 | 0.2 | 97.3* | 96.5* | 65.6* | 30.5
C=CCN1C(=O)C(O)=C(C(C)=O)C1c1ccccc1F (stereo not drawn) | -1.4 | -4.6 | 1.4 | -0.9 | -2.4 | -1.6 | . | .
CSc1nc2sc(-c3ccccc3)cc2c(=O)n1N | -5.0 | 68.2* | -1.5 | 1.1 | 31.4 | 59.9 | 40.5* | 164.1*
CC(NC(=O)NC1CCCCC1)C(c1cccs1)N1CCOCC1 (stereo not drawn) | -7.4 | 8.1 | 2.8 | -2.4 | -1.2 | -3.0 | . | .
COc1ccc(-c2cc(C(F)(F)F)nc(N)n2)cc1 | -2.0 | -2.3 | 3.6 | 3.8 | -16.5 | -2.5 | . | .
CCOC(=O)Cn1c(=NC(=O)c2nc3ccccc3s2)sc2cc(S(N)(=O)=O)ccc21 | 2.4 | 62.5* | -0.4 | 7.4 | -13.5 | 16.3 | 17.8 | .
CN(CC(=O)Nc1ccc(Cl)cc1)CC(=O)Nc1cccc(Br)c1 | -6.1 | 5.5 | 0.9 | -5.0 | 26.0 | -6.0 | . | .
COC(=O)c1cc(=O)n(Cc2cccs2)c(=Nc2ccc(F)cc2)s1 | 49.0 | 50.3* | 18.4 | 10.2 | 121.0* | 3.9 | 11.8 | .
COCCCNC(=O)c1c(N)n(-c2cccc(S(N)(=O)=O)c2)c2nc3ccccc3nc12 | 3.3 | 23.9 | -0.8 | -1.0 | 1.7 | -5.4 | . | .
Cc1nc(C(=O)Nc2ccccc2)sc1C1(C)CC(c2cccc([N+](=O)[O-])c2)=NO1 (stereo not drawn) | 49.7 | 85.4* | 1.4 | -1.4 | 9.9 | 3.2 | 63.1* | 49.5*
CC(C)CCNCC(O)CON=C1c2ccccc2-c2ccccc21 (stereo not drawn) | 50.5 | 94.7* | 12.1 | -3.0 | 51.7 | 29.3 | 40.8* | 69.2*
Oc1ccc(N=Nc2ccc(Br)cc2)c(O)c1 | 60.2* | 82.4* | 2.3 | 12.4 | 91.8* | 24.2 | 41.2* | 98.4*
Nc1nnc(CC(=O)N/N=C/c2ccc(-c3ccc(Cl)cc3Cl)o2)s1 | -10.4 | 67.8* | -1.4 | -1.5 | 1.5 | 0.1 | 34.2 | 82.7*
SMILES | T cruzi repl | Mdm2-MdmX inh | CHOP UPR activ | UPR XBP1 act | CSC inhib | Beta apoptosis | Mdm2 MdmX conf | Full FLuc ctr
COc1ccc(NC(=S)NC(NC(=O)c2cccc(Cl)c2)C(Cl)(Cl)Cl)c([N+](=O)[O-])c1 (stereo not drawn) | 72.8* | 86.9* | 15.8 | 4.2 | . | . | 72.3* | 57.2*
COc1ccc(-c2oc3ccc(N4CCOCC4)cc3c2C#CC2(O)CCCCC2)cc1 | 21.4 | 72.8* | 3.9 | 7.4 | 13.5 | . | 59.5* | 53.7*
O=C(/C=C/c1cccc(Cl)c1)c1nc2ccccc2[nH]1 | -10.3 | 92.2* | 11.7 | 26.2 | 84.4* | -2.6 | 3.8 | .
CCOc1ccc(CCNS(=O)(=O)c2cnc[nH]2)cc1OCC | -4.2 | 25.2 | -0.3 | -1.6 | -16.8 | . | . | .
O=C(NCCOc1ccccc1)C1=CC=CN2CCS(=O)(=O)N=C12 | . | 0.7 | -0.6 | -0.5 | -10.0 | -10.1 | . | .
Cc1cc(C)c2nc(NNC(=O)c3ccc(S(=O)(=O)N4CCCC(C)C4)cc3)sc2c1 (stereo not drawn) | 61.3* | 82.6* | -1.2 | 1.1 | 118.6* | 107.1* | 86.2* | 45.3*
O=C(c1[nH]ncc1-c1cccc(Br)c1)C1CO1 (stereo not drawn) | 7.9 | 50.9* | 13.9 | -4.8 | 26.4 | -24.6 | 43.5* | 50.8*
C/C(=N\NC(=O)CNC(=O)C(c1ccccc1)c1ccccc1)c1ccccc1 | -3.0 | 16.8 | -0.9 | -1.8 | -2.3 | -6.6 | . | .
COc1ccc(/C(C)=N/OCC(=O)N2CC3(C)CC2CC(C)(C)C3)cc1 (stereo not drawn) | 12.7 | . | . | . | 37.4 | -4.2 | . | .
O=C(c1cccc(C(F)(F)F)c1)N1CCCC1 | -2.7 | -3.5 | -0.1 | -1.1 | -10.6 | -2.6 | . | .
CCOc1ccccc1C(=O)NCC(=O)NCCCSc1ccccc1 | 7.9 | 8.1 | -2.3 | -3.8 | . | 1.9 | . | .
O=C(Nc1cccc(-c2csc(Nc3ccc(Cl)cc3)n2)c1)c1cccc(C(F)(F)F)c1 | 43.7 | 58.4* | 0.7 | -0.3 | -18.3 | 35.2 | -5.8 | .
Cn1ccnc1SCC(=O)Nc1ccc2c(c1)OC(F)(F)O2 | -3.1 | 12.1 | 1.9 | -0.8 | -1.4 | -3.5 | . | .
CC(C)N(Cc1ccccc1)S(=O)(=O)c1ccc(F)cc1 | 16.0 | 31.0 | 0.4 | -1.3 | -8.9 | 47.0 | . | .
CC(C)OC(=O)c1c(-c2ccc(C(C)C)cc2)csc1NC(=O)C1CCCO1 (stereo not drawn) | -4.4 | -1.6 | 1.8 | -1.0 | 68.9 | 14.3 | . | .
Cc1cc(=O)n2cccc(O)c2n1 | 2.8 | 30.8 | -0.9 | -1.3 | -6.7 | -2.5 | . | .
COc1ccc(C(=O)N/N=C(\Cc2ncc[nH]2)c2ccccc2)cc1 | 66.5* | 54.1* | -3.0 | 1.2 | 40.7 | 56.1 | 42.1* | 25.7
